The values that follow come from paper PMC2920133 (Biochemistry, 2010).

Broadly, the Kd is the equilibrium constant for the complex coming apart. A word on the pKa: it is the negative logarithm of the acid dissociation constant.

Data set [1] has as its target ArsD109 V17W single-tryptophan derivative (Escherichia coli, UniProt P46003, V17W/W35Y/W97Y). In kind it is binding. Conditions: for fluorescence quenching: high concentrations: 5 mM As(III) or 0.1 mM Sb(III) (Figure 2B).
In data set [2] the target is ArsD109 T15W single-tryptophan derivative (Escherichia coli, UniProt P46003, T15W/W35Y/W97Y). As to the kind of experiment: Intrinsic tryptophan fluorescence quenching, metalloid binding to T15W. Conditions: for fluorescence quenching: high concentrations: 5 mM As(III) or 0.1 mM Sb(III) (Figure 2B).
The next data set addresses T1, ArsD109 C18G/T15W (Escherichia coli, UniProt P46003, C18G/T15W/W35Y/W97Y).
T1 sequence (P46003 1-109 T15W/C18G/W35Y/W97Y): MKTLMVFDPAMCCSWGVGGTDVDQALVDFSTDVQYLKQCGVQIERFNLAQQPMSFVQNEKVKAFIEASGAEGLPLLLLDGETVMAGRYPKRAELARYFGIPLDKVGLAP
Briefly: Intrinsic tryptophan fluorescence quenching, As. In kind it is binding. The essentials:
(§1)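 N-terminal His6 ArsD109 (W35/97Y, T15W, plus single Cys→Gly) expressed in BL21(DE3) with 0.3 mM IPTG for 3 h. Used at 1 μM in 50 mM MOPS-KOH pH 7.5 with 0.25 mM EDTA, room temperature. Sodium arsenite titrated. Quenching rate k_obs (ex 295 nm, em 345 nm) fitted per arsenite concentration; k_obs = k_off + k_on[As(III)], and Kd = k_off/k_on.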

A further data set deals with T2, ArsD109 C12G/T15W (Escherichia coli, UniProt P46003, C12G/T15W/W35Y/W97Y).
T2 sequence (P46003 1-109 C12G/T15W/W35Y/W97Y): T1 sequence (P46003 1-109 T15W/C18G/W35Y/W97Y) with C12G, G18C
Briefly: Intrinsic tryptophan fluorescence quenching, As. Format: binding. The essentials: as §1

The next data set has as its target T3, ArsD109 C13G/T15W (Escherichia coli, UniProt P46003, C13G/T15W/W35Y/W97Y).
T3 sequence (P46003 1-109 C13G/T15W/W35Y/W97Y): T1 sequence (P46003 1-109 T15W/C18G/W35Y/W97Y) with C13G, G18C
As to the kind of experiment: Intrinsic tryptophan fluorescence quenching, As. Format: binding. In a few lines: as §1

Data set [3] relates to single-tryptophan derivatives of ArsD109. In kind it is binding, Escherichia coli. Particulars: 1 μM protein mixed with equimolar As(III), absence of added thiols. The essentials:
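Single-tryptophan ArsD109 (N-terminal His6, W35/97Y background carrying T15W or V17W), expressed in E. coli BL21(DE3). Protein at 1 μM in 50 mM MOPS-KOH pH 7.5 with 0.25 mM EDTA, room temperature, no thiol added. Sodium arsenite added from concentrated stock. Trp fluorescence (ex 295 nm, em 345 nm) followed over time and corrected for dilution.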

The target of a further data set is ArsA ATPase (Escherichia coli, UniProt P08690). Briefly: Coupled ATPase assay, metalloid-stimulated ArsA activity. Format: biochemical. Conditions: DMSA titration.
The conditions of data set [4]: thiolate of GS^−1; cited from earlier work.
For a further data set, the target named is ArsD109-ArsA (Escherichia coli, UniProt P08690+P46003, DEL110-120). As to the kind of experiment: Metalloid transfer assay on amylose column. In kind it is biochemical. Conditions: 5 mM nucleotide.
Where [5] appears, read: quenching of T15W fluorescence, retains Cys12 and Cys13.
[6] abbreviates: quenching of T15W fluorescence, retains Cys13 and Cys18.
[7] abbreviates: quenching of T15W fluorescence, retains Cys12 and Cys18.
The mark [8] stands for this setting: additive 5 mM, 50 μM sodium arsenite, pH 7.5.

Where a chain is given by its changes, count along the chain named. Where two headings read alike, the source gives them in different places.

Consider `O=[As][O-].[Na+]` [As(III), sodium arsenite], for which the “rate of fluorescence quenching at pH 9 relative to pH 7” value in [1] (50 μM sodium arsenite, 1 μM V17W, absence of GSH) was ~ 10 fold. In addition, the “fluorescence change in the absence of GSH” value in data set [1] (50 μM sodium arsenite, pH 7.5) is “decreased very slowly”. Further, the fluorescence quenching entry in data set [1] and in [2] was “approximately 50%” throughout. Besides, the Kd in [1] (read-out: Kd (binding affinity), calculated from koff/kon) is 2 ± 1 µM; in data set [2] (calculated from koff/kon) it was 1.5 ± 0.5 µM; at ArsD109 C18G/T15W (calculated from koff/kon) it was 28 ± 3 µM; at ArsD109 C12G/T15W (calculated from koff/kon), 48 ± 3 µM; on ArsD109 C13G/T15W (calculated from koff/kon), 68 ± 6 µM. Also, the koff entry was “(3 ± 1) × 10^−4 s^−1” in data set [2] (As(III) concentration dependence of fluorescence quenching, no added thiols); “(1.4 ± 0.1) × 10^−3 s^−1” at ArsD109 C18G/T15W (setting [5]); “(2.4 ± 0.1) × 10^−3 s^−1” at ArsD109 C12G/T15W (setting [6]); “(2.7 ±0.1) × 10^−3 s^−1” on ArsD109 C13G/T15W (setting [7]). In addition, the kon entry on ArsD109 C18G/T15W (setting [5]) is listed as “(5 ± 0.1) × 10^−5 s^−1 μM^−1”; on ArsD109 C12G/T15W (setting [6]) it was “(5 ± 0.1) × 10^−5 s^−1 μM^−1”; on ArsD109 C13G/T15W (setting [7]), “(4 ±0.2) × 10^−5 s^−1 μM^−1”. For the same compound, the “time to attain a steady-state level of fluorescence” value in data set [3] is listed as “more than 2 h”.

Take `O=C(O)[C@@H](S)[C@@H](S)C(=O)O` [DMSA, dimercaptosuccinic acid]: the “effect on basal activity of ArsA” value on ArsA ATPase (0.3 μM ArsA alone) is on record as “did not affect”. The “effect on As(III)-stimulated rate of ArsA activity” value on ArsA ATPase (0.3 μM ArsA, 0.5 mM sodium arsenite) is listed as “inhibited”.

With `N[C@@H](CCC(=O)N[C@@H](CS)C(=O)NCC(=O)O)C(=O)O` [GSH, reduced glutathione], the “acceleration of rate of As(III) fluorescence quenching” value in data set [1] (5 mM GSH, 50 μM sodium arsenite, 1 μM V17W, pH 7.5) was determined as 10 fold. In addition, the “rate of As(III) fluorescence quenching with additive” value in data set [1] (5 mM GSH, 50 μM sodium arsenite, pH ≥8) was “too fast to measure accurately”. The “effect of additive on rate of fluorescence quenching by As(III)” value (“effect of additive” below) in [1] (additive 0.2 mM, 50 μM sodium arsenite, pH 7.5) was “had little effect”; in data set [1] (setting [8]), “increased the rate substantially”. The pKa in [4] is reported as 8.7.

Regarding `N[C@@H](CS)C(=O)O` [L-cysteine], the “effect of additive” value in [1] (setting [8]) was “increased the rate of quenching”.

For the compound `Nc1ncnc2c1ncn2[C@@H]1O[C@H](COP(=O)([O-])OP(=O)([O-])O)[C@@H](O)[C@H]1O.[Mg+2]` [MgADP], the “transfer of As(III) from MBP-ArsD109 to ArsA” value (from here on “transfer of As(III)”) at ArsD109-ArsA (room temperature) is “As(III) eluted with MBP-ArsD109 and not with ArsA”.

Regarding `Nc1ncnc2c1ncn2[C@@H]1O[C@H](CO[P@](=O)(O)O[P@](=O)(O)O[P@@](=O)(O)S)[C@@H](O)[C@H]1O` [MgATP-γ-S], the “transfer of As(III)” value on ArsD109-ArsA (room temperature) was “did not promote transfer”.

Regarding `Nc1ncnc2c1ncn2[C@@H]1O[C@H](COP(=O)(O)OP(=O)([O-])OP(=O)([O-])O)[C@@H](O)[C@H]1O.[Mg+2]` [MgATP], the results for the “transfer of As(III)” value at ArsD109-ArsA (4 °C) and at ArsD109-ArsA (room temperature) were “almost no As(III) eluted with ArsA” and “nearly all of the As(III) eluted in the ArsA-containing fractions”, respectively.

Regarding `O.O.O.O=C([O-])[C@H]([O-])[C@@H]([O-])C(=O)[O-].O=C([O-])[C@H]([O-])[C@@H]([O-])C(=O)[O-].[K+].[K+].[Sb+3].[Sb+3]` [Sb(III), potassium antimonyl tartrate], in data set [1] (2.5 μM, pH 7.5), the “fluorescence quenching in the absence of added monothiols” value was “rapidly quenched fluorescence”. The fluorescence quenching result in data set [1] and in [2] was “approximately 50%” each time.

Regarding `O=C(O)CCP(CCC(=O)O)CCC(=O)O` [TCEP, tris(2-carboxyethyl)phosphine], the “effect of additive” value in data set [1] (setting [8]) is “did not increase the rate of quenching”.

As to `OCCS` [β-mercaptoethanol], the “effect of additive” value in data set [1] (setting [8]) was “increased the rate of quenching”.
